Experimental data as given in PubChem BioAssay AID493103 (Broad Institute, 2011).
Results filed as inconclusive are left out. Active and inactive are the calls of the source.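 Rule for the calls: active = compounds whose fitted half-maximal concentration lies within ten times the top tested dose in every run, with signal falling; inconclusive = runs disagree, or unclear curves such as poor fits; inactive = every run inactive, including rises in signal.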

test system: not listed separately; experiment: V. harveyi quorum sensing luminescence inhibition, dose response, counter-screen for LuxS inhibitor project, strain BB721, dry powder, set 3 (AID 493103); settings: Vibrio harveyi BB721 quorum sensing luminescence, 9 h; at 16 µM (top of the series)
In short: (§1)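 Material: V. harveyi BB721 quorum-sensing strain / Input: bacterial culture diluted to starting OD600 of 0.0005 / Buffer or medium: AB medium / Times: 9 h compound exposure, 30 °C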

Row | SMILES | activity change, negative = inhibition
1 | C[C@H](CO)N1C[C@H](C)[C@@H](CN(C)C(=O)Nc2ccc(C(F)(F)F)cc2)Oc2ccc(NC(=O)Nc3ccc4c(c3)OCO4)cc2C1=O | -10.5% (inactive)
2 | C[C@H]1CN([C@@H](C)CO)C(=O)c2cc(NC(=O)Nc3ccc4c(c3)OCO4)ccc2O[C@@H]1CN(C)C(=O)Nc1ccc(C(F)(F)F)cc1 | -0.179% (inactive)
3 | Cc1ccc(S(=O)(=O)Nc2ccc3c(c2)CC(=O)N([C@@H](C)CO)C[C@@H](C)[C@H](CN(C)C(=O)Nc2ccc(F)cc2)O3)cc1 | 3.81% (inactive)
4 | C[C@@H]1CCCCO[C@@H](CN(C)Cc2ccncc2)[C@H](C)CN([C@H](C)CO)C(=O)c2cc(NC(=O)C3CCCCC3)ccc2O1 | -3.87% (inactive)
5 | C[C@@H]1CN([C@@H](C)CO)C(=O)Cc2cc(NC(=O)CCCN(C)C)ccc2O[C@H]1CN(C)CC1CCCCC1 | 13.8% (inactive)
6 | C=Cn1c(C(=O)O)ccc1-c1cccs1 | -7.12% (inactive)
7 | C[C@@H]1CN([C@@H](C)CO)C(=O)Cc2cc(NC(=O)CCN3CCOCC3)ccc2O[C@H]1CN(C)C(=O)Nc1ccc(C(F)(F)F)cc1 | 6.93% (inactive)
8 | C[C@@H]1CN([C@@H](C)CO)C(=O)Cc2cc(NC(=O)CCN3CCOCC3)ccc2O[C@H]1CN(C)C(=O)Nc1ccc(F)cc1 | 1.22% (inactive)
9 | O=S(=O)(Nc1ccccn1)c1ccccc1 | 1.3% (inactive)
10 | C[C@@H]1CCCCO[C@@H](CN(C)C(=O)Nc2cccc3ccccc23)[C@H](C)CN([C@H](C)CO)C(=O)c2cc(NC(=O)CCC(F)(F)F)ccc2O1 | 2% (inactive)
11 | C[C@@H]1CCCCO[C@@H](CN(C)Cc2ccc(C(=O)O)cc2)[C@H](C)CN([C@H](C)CO)C(=O)c2cc(NC(=O)CCCN(C)C)ccc2O1 | -5.01% (inactive)
12 | Cc1ccc(S(=O)(=O)Nc2ccc3c(c2)C(=O)N([C@H](C)CO)C[C@H](C)[C@@H](CN(C)Cc2ccc(C(F)(F)F)cc2)O3)cc1 | -2.52% (inactive)
13 | C[C@@H]1CCCCO[C@@H](CN(C)C(=O)Nc2ccc(C(F)(F)F)cc2)[C@H](C)CN([C@@H](C)CO)C(=O)c2cc(NC(=O)CCC(F)(F)F)ccc2O1 | 2.01% (inactive)
14 | C[C@@H]1CN([C@H](C)CO)C(=O)c2cccc(NC(=O)Nc3ccc(C(F)(F)F)cc3)c2O[C@@H]1CN(C)C(=O)Nc1ccc(C(F)(F)F)cc1 | -11.1% (inactive)
15 | CNC[C@@H]1Oc2ccc(NC(=O)C3CCCCC3)cc2CC(=O)N([C@@H](C)CO)C[C@H]1C | 1.18% (inactive)
16 | C[C@H](CO)N1C[C@H](C)[C@H](CN(C)Cc2ccc(C(=O)O)cc2)Oc2ncc(-c3ccc(C(=O)N(C)C)cc3)cc2C1=O | 0.806% (inactive)

test system: Vibrio harveyi BB721 quorum sensing luminescence, 9 h; experiment: as above; settings: not given
In short: as §1

Row | SMILES | AC50 [µM]
17 | C[C@H](CO)N1C[C@H](C)[C@@H](CN(C)Cc2ccc3c(c2)OCO3)Oc2c(NC(=O)NC3CCCCC3)cccc2C1=O | 8.89
18 | C[C@@H]1CN([C@H](C)CO)C(=O)c2ccccc2-c2ccccc2CO[C@@H]1CN(C)Cc1ccc(Oc2ccccc2)cc1 | 13.8
19 | O=C1C=C/C(=C/Br)O1 | 4.47
20 | C=Cn1c(C(=O)O)ccc1-c1ccc(Cl)cc1 | 16.2
21 | O=S(=O)(Nc1cccnc1)c1ccc(Oc2ccccc2)cc1 | 1.02
